dFosB act – activators of mouse delta FosB homodimer; P13346; purified delta FosB, TAMRA-CDK5 oligo fluorescence polarization; percent of positive-control signal above neutral wells; activation, % at 25 µM; 0.99% of 340,000 active; AID 493131;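 active = mean activation above about 17%, with every replicate also reaching it, limit read from the data, passing the limit was not always enough; inconclusive = only one of the two conditions met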
Env fusion inh – HIV envelope-mediated fusion inhibition; HeLa-JRFL Env/CEM21 cell fusion, luciferase; inhibition, % at 12.3 µM; 1.1% of 360,000 active; AID 651610;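 active = mean replicate inhibition score of at least 50 and every replicate individually at or above 50; inconclusive = only one of the two criteria met; inactive = mean below 50 and not all replicates reaching 50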;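 note: 0% = plate neutral controls and 100% = maraviroc near 300 nM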
miR-122 sensor – inhibitors of miR-122 in Huh7 cells; Huh7 miR-122 Renilla luciferase sensor, 48 h; neutral wells = 0, positive control = 100; activation (reporter increase), % at 12.5 µM; 0.3% of 340,000 active; AID 602342;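 active = mean replicate activation score at least 90 and every replicate individually at or above 90; inconclusive = only one of the two criteria met; inactive = neither criterion met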;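 note: higher luciferase means less miR-122 activity so hits act as miR-122 inhibitors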
Cneo AK release – causes C. neoformans cell lysis. adenylate kinase release luminescence, 4 h; normalised: neutral wells 0, clomiphene wells 100. lysis activity, % at 15 µM. 0.2% of 360,000 active;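 active = mean lysis activity across replicates of at least 80%, whatever share of replicates individually reach that level; inactive = mean lysis activity below 80%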
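Test system: log-phase Cryptococcus neoformans yeast cells; Quantity: yeast cell density of 5 × 10^6 cells/mL; Buffer or medium: YPD; Doses: single compound concentration per well; Timing: 4 h at 37 °C static, read 1 h later; Measured by: AK luminescence; Read-out basis: lysis from increased AK signal; Control set: Clomiphene as positive control.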
Rtt109 HAT inh – C. albicans Rtt109 histone acetyltransferase inhibition. Q5AAJ8. inhibition, % at 34.9 µM. AID 540336. 0.16% of 330,000 active. purified Rtt109/Vps75, ThioGlo CoA-SH fluorescence, 4 h;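 active = inhibition of at least 50% in every replicate; inconclusive = best replicate reaches 50% inhibition but some replicates fall short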
Target sequence (Q5AAJ8 whole entry, looked up): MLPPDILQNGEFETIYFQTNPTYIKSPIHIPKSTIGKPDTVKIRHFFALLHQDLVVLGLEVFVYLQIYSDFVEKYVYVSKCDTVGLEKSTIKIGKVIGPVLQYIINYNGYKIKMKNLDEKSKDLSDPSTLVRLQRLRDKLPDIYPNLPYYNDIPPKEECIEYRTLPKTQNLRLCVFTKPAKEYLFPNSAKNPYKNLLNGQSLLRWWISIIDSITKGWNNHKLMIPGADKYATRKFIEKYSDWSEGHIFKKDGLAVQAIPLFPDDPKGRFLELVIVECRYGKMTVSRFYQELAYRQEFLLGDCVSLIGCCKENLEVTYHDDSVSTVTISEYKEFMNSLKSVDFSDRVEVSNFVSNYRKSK
GSIS activator – GLuc luminescence reporter in INS-1E cells, primary screen for activators of glucose-dependent secretion of insulin; 0.61% of 370,000 active; AID 743287; INS-1E GLuc reporter insulin secretion, 2-3 h; activation, % at 16.6 µM;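 active = lowest replicate activation of at least 40%, so every replicate reaches that level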;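 note: 0% = median of neutral control wells and 100% = median of IBMX positive control wells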
Active calls of the source: *; ? = inconclusive; · = not tested or not shown; ! = a repeat was not active; [ ] = remark or other dose. This is a sample that favours compounds with a hit; in the whole collection about 2.4% have one here.

SMILES	dFosB act	Env fusion inh	miR-122 sensor	Cneo AK release	Rtt109 HAT inh	GSIS activator
CN(C)CCCNC(=O)C[C@@H]1CC[C@H]2[C@@H](COC[C@@H](O)CN2CC2CCCCC2)O1	·	·	·	·	·	-7
CNc1nc(-c2ccccc2)[n+](-c2ccc(C)cc2)s1	-6	·	·	·	-5	176*
CC(C)NC(=O)Nc1ccc2c(c1)CC(=O)N([C@@H](C)CO)C[C@H](C)[C@H](CN(C)Cc1ccc3c(c1)OCO3)O2	·	-8[16.7 µM]	3[16.7 µM]	107*	·	3
C[C@@H]1CN([C@H](C)CO)S(=O)(=O)c2ccc(Br)cc2O[C@@H]1CN(C)Cc1ccc(-c2ccccc2)cc1	·	76*	-2	-2	·	-31
C[C@@H]1CN([C@@H](C)CO)C(=O)Cc2cc(NS(=O)(=O)c3ccc(F)cc3)ccc2O[C@H]1CN(C)Cc1ccc(Cl)c(Cl)c1	·	100*[16.7 µM]	25[16.7 µM]	·	·	196
COc1ccc(CCNC(=O)Cc2ccccc2)cc1OC	3	-1	-9	0	23	30
C[C@H](CO)N1C[C@H](C)[C@@H](CN(C)Cc2ccccc2)Oc2c(NC(=O)C3CC3)cccc2C1=O	4	-90	91*!	-5	3	-6
C=CCn1c(O)c(N=NC(=S)Nc2cccc(OC)c2)c2ccccc21	1	·	22	0	8	7
O=c1cc(-c2ccc(O)c(-c3c(O)cc(O)c4c(=O)cc(-c5ccc(O)cc5)oc34)c2)oc2cc(O)cc(O)c12	18*	·	·	0	4	·
COc1ccc(NC(=O)Nc2cccc3c2O[C@H](CN(C)Cc2ccc(Oc4ccccc4)cc2)[C@@H](C)CN([C@H](C)CO)C3=O)cc1	·	·	·	·	·	1
Cc1ccc(S(=O)(=O)N(C)C[C@@H]2Oc3ncc(C#CC4(O)CCCC4)cc3C(=O)N([C@H](C)CO)C[C@@H]2C)cc1	·	3[16.7 µM]	-9[16.7 µM]	0	·	1
CCOc1ccc(N(C)S(=O)(=O)c2ccc3[nH]cc(C(=O)NCCCOC)c(=O)c3c2)cc1	-19	11	12	3	-2	5
COC(=O)[C@@H]1[C@@H](CO)[C@@H]2Cn3c(ccc(C4=CCCCC4)c3=O)[C@@H]2N1CC1CCCCC1	·	·	-8[16.7 µM]	2	·	-7
CCOc1ccc(OCC(O)CNC2CCN(Cc3ccccc3)CC2)cc1 (configuration not stated)	0	2	0	-1	4	28
Cc1[nH]nc2c1C1(C(=O)N(Cc3ccc(Cl)cc3)c3ccccc31)C(C#N)=C(N)O2 (configuration not stated)	4	85*	-1	0	·	·
CCOc1ccc(CCNS(=O)(=O)c2cn(C)cn2)cc1OCC	-6	-16	1	0	-2	60*
COc1cccc(S(=O)(=O)Nc2ccc3c(c2)OC[C@@H](C)NC[C@H](C)[C@@H](OC)CN(C)C3=O)c1	·	10[16.7 µM]	-3[16.7 µM]	98*	·	4
O=C(CC1c2ccccc2Oc2ccccc21)Nc1ccccc1C(F)(F)F	1	·	·	·	6	102*
CCN(CC)S(=O)(=O)c1ccc(N2CCCC2)c(NC(=O)Cc2cc(OC)c(OC)c(OC)c2)c1	-16	97*	1	0	3	-4
CC1CCC2(CC1)NC(=S)N(c1ccccc1)N2 (configuration not stated)	-3	-25	-7	0	95*	·
CCC(=O)N(C)C[C@@H]1Oc2cc(C#CCC3CCCC3)ccc2S(=O)(=O)N([C@@H](C)CO)C[C@H]1C	·	39[16.7 µM]	2[16.7 µM]	51	·	-18
Clc1ccc2[nH]cc(-c3nnnn3-c3ccc4ccccc4c3)c2c1	-5	-27	212*	·	0	·

Bioassay records deposited in PubChem by Broad Institute.
